According to ChEMBL document CHEMBL2021767, “Library-based discovery and characterization of daphnane diterpenes as potent and selective HIV inhibitors in Daphne gnidium” (J Nat Prod, 2012):
pEC50: −log10 of the molar value. The source made the active and inactive calls. The rule behind the calls is not given here.

Legend:
[1] = system: Human immunodeficiency virus 1; assay: Resistance factor, ratio of EC50 for multidrug-resistant HIV1 695-RT infected in HEK293T cells to wildtype HIV1 infected in HEK293T cells; type: functional, HEK-293T
Outline: (§1)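 Resistance factor = EC50 against mutant virus (106-PR or 695-RT) divided by EC50 against wild-type; EC50s from 4-day HEK293T-transfection/HeLa-SxR5 co-culture with β-galactosidase read-out (405 nm), normalized to plate controls, curve-fitted.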

[2] = system: Human immunodeficiency virus 1; assay: Antiviral activity against multidrug-resistant HIV1 695-RT infected in HEK293T cells assessed as inhibition of viral replication after 4 days by beta-galactosidase reporter gene assay; type: functional, organism-based; settings: Human immunodeficiency virus 1, 695-RT, HEK-293T, 96 h
Outline: (§2)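 HEK293T transfected with proviral DNA (wild-type NL4-3 CXCR4-tropic or NL-AD87 CCR5-tropic, or multiresistant 106-PR protease-inhibitor or 695-RT RT-inhibitor mutants), then co-cultured 4 days with HeLa-SxR5 reporter cells (CD4, CCR5, endogenous CXCR4, LTR-LacZ) plus test substance; DMEM/10% FBS, 37 °C, 7% CO2. β-galactosidase colorimetric read at 405 nm, normalized to plate controls; EC50 from fitted dose-response curves.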

[3] = system: Human immunodeficiency virus 1; assay: Antiviral activity against multidrug-resistant HIV1 106-PR infected in HEK293T cells assessed as inhibition of viral replication after 4 days by beta-galactosidase reporter gene assay; type: functional, organism-based; settings: Human immunodeficiency virus 1, 106-PR, HEK-293T, 96 h; outline: as §2
[4] = system: Human immunodeficiency virus 1; assay: Antiviral activity against CCR5-tropic HIV1 NL-AD87 infected in HEK293T cells assessed as inhibition of viral replication after 4 days by beta-galactosidase reporter gene assay; type: functional, organism-based; settings: Human immunodeficiency virus 1, NL-AD87, HEK-293T, 96 h; outline: as §2
[5] = system: Human immunodeficiency virus 1; assay: Antiviral activity against CXCR4-tropic HIV1 NL4-3 infected in HEK293T cells assessed as inhibition of viral replication after 4 days by beta-galactosidase reporter gene assay; type: functional, organism-based; settings: Human immunodeficiency virus 1, NL4-3, HEK-293T, 96 h; outline: as §2
[6] = system: HEK-293T; assay: Cytotoxicity against human HEK293T cells after 4 days by Alamar blue assay; type: cell-based; settings: 96 h
Outline: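 Same culture set-up as the anti-HIV assay (HEK293T with HeLa-SxR5, DMEM/10% FBS, 37 °C, 7% CO2) but with no proviral DNA transfected; viability read with AlamarBlue after 4 days.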

[7] = system: Human immunodeficiency virus 1; assay: Resistance factor, ratio of EC50 for multidrug-resistant HIV1 106-PR infected in HEK293T cells to wildtype HIV1 infected in HEK293T cells; type: functional, HEK-293T; outline: as §1
[8] = system: Human immunodeficiency virus 1; assay: Antiviral activity against wild type Human immunodeficiency virus 1 NL4-3 pseudotyped with HIV envelope infected in human HeLa-SxR5 cells assessed as inhibition of viral replication at 65 nM after 3 days by beta-galactosidase assay; type: functional, organism-based
Outline: (§3)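 HEK293T cells cotransfected with an envelope-defective NL4-3-derived provirus plus a plasmid expressing full-length NL4-3 HIV envelope. Supernatants were harvested 2 days post-transfection, spun at low speed to clear debris, and used to transduce HeLa-SxR5 reporter cells (CD4/CCR5, endogenous CXCR4, HIV-LTR-LacZ) with or without compound. β-galactosidase was read colorimetrically at 405 nm 3 days later and normalised to positive and negative control wells as percent inhibition.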

[9] = system: Human immunodeficiency virus 1; assay: Antiviral activity against wild type Human immunodeficiency virus 1 NL4-3 pseudotyped with VSV envelope infected in human HeLa-SxR5 cells assessed as inhibition of viral replication at 65 nM after 3 days by beta-galactosidase assay; type: functional, organism-based
Outline: (§4)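 Pseudoparticles made by cotransfecting HEK293T with env-defective NL4-3 provirus plus plasmid for full-length NL4-3 Env or VSV envelope; supernatants harvested 2 days post-transfection, cleared by low-speed spin, used to transduce HeLa-SxR5 with or without compound at increasing concentrations; β-galactosidase activity measured 3 days later; means ± standard deviation.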

[10] = system: PBMC; assay: Upregulation of CD69 expression in PHA- and IL-2-stimulated human PBMC membranes at 20 nM after 48 hrs by flow cytometric analysis; type: functional, cell-based
Outline: (§5)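 Healthy-donor PBMCs at 1 × 10^6 cells/mL in RPMI/10% FBS, activated 48 h with PHA 2.5 μg/mL and IL-2 300 IU/mL, then treated 48 h with 20 nM compound or vehicle (0.25% DMSO, 100 IU/mL IL-2). Sampled at 0, 2, 5, 24, 48 h; stained 40 min at 4 °C with FITC anti-CXCR4 or anti-CCR5, or PE anti-CD69, plus isotype controls; flow cytometry, % cells expressing each receptor.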

[11] = system: PBMC; assay: Down-regulation of CXCR4 expression in PHA- and IL-2-stimulated human PBMC membranes at 20 nM after 48 hrs by flow cytometric analysis; type: functional, cell-based; outline: as §5
[12] = system: PBMC; assay: Down-regulation of CCR5 expression in PHA- and IL-2-stimulated human PBMC membranes at 20 nM after 48 hrs by flow cytometric analysis; type: functional, cell-based; outline: as §5
[13] = system: Human immunodeficiency virus 1; assay: Antiviral activity against wild type Human immunodeficiency virus 1 NL4-3 pseudotyped with VSV envelope infected in human HeLa-SxR5 cells assessed as inhibition of viral replication after 3 days by beta-galactosidase assay; type: functional, organism-based; outline: as §4
[14] = system: Human immunodeficiency virus 1; assay: Antiviral activity against wild type Human immunodeficiency virus 1 NL4-3 pseudotyped with HIV envelope infected in human HeLa-SxR5 cells assessed as inhibition of viral replication after 3 days by beta-galactosidase assay; type: functional, organism-based; outline: as §4
[15] = system: Human immunodeficiency virus 1; assay: Antiviral activity against wild type Human immunodeficiency virus 1 NL4-3 pseudotyped with HIV envelope infected in human HeLa-SxR5 cells assessed as inhibition of viral replication at 300 nM after 3 days by beta-galactosidase assay; type: functional, organism-based; outline: as §3
[16] = system: Human immunodeficiency virus 1; assay: Antiviral activity against wild type Human immunodeficiency virus 1 NL4-3 pseudotyped with VSV envelope infected in human HeLa-SxR5 cells assessed as inhibition of viral replication at 300 nM after 3 days by beta-galactosidase assay; type: functional, organism-based; outline: as §4

Row | Compound | Ratio EC50 [1] | pEC50 [2] | pEC50 [3] | pEC50 [4] | pEC50 [5] | Activity [6] | Ratio EC50 [7] | also measured
1 | Nc1ccn([C@@H]2CS[C@H](CO)O2)c(=O)n1 [LAMIVUDINE] | >300 | < 4.70 | – | – | – | – | – | –
2 | Cc1cn([C@H]2C[C@H](N=[N+]=[N-])[C@@H](CO)O2)c(=O)[nH]c1=O [ZIDOVUDINE] | 11 | 6.70 | 8.22 | – | – | – | – | –
3 | C=C(C)[C@]12C[C@@H](C)[C@@]34O[C@](/C=C/C=C/CCCCC)(O[C@@H]1[C@@H]3[C@@H]1O[C@]1(CO)[C@@H](O)[C@]1(O)C(=O)C(C)=C[C@H]14)O2 [EXCOECARIA TOXIN] | – | – | – | 5.80 | 5.97 | Non-toxic | – | –
4 | COC(=O)N[C@H](C(=O)N[C@@H](Cc1ccccc1)[C@@H](O)CN(Cc1ccc(-c2ccccn2)cc1)NC(=O)[C@@H](NC(=O)OC)C(C)(C)C)C(C)(C)C [ATAZANAVIR] | – | – | 6.49 | – | – | – | 7 | –
5 | O=C1Nc2ccc(Cl)cc2[C@@](C#CC2CC2)(C(F)(F)F)O1 [EFAVIRENZ] | 222 | 6.05 | – | – | – | – | – | inhibition [8]: Active; inhibition [9]: Active
6 | CC(C)CN(C[C@@H](O)[C@H](Cc1ccccc1)NC(=O)O[C@H]1CO[C@H]2OCC[C@H]21)S(=O)(=O)c1ccc(N)cc1 [DARUNAVIR] | – | – | 4.86 | – | – | – | >300 | –
7 | Cc1cccc(C)c1OCC(=O)N[C@@H](Cc1ccccc1)[C@@H](O)C[C@H](Cc1ccccc1)NC(=O)[C@H](C(C)C)N1CCCNC1=O [LOPINAVIR] | – | – | 6.80 | – | – | – | 10 | –
8 | C=C(C)C12OC3(c4ccccc4)OC1[C@@H]1[C@@H]4O[C@]4(CO)[C@@H](O)[C@]4(O)C(=O)C(C)=C[C@H]4C1(O3)[C@H](C)[C@H]2OC(=O)/C=C/C=C/C=C/CCC (stereo not given in full) [GNIDITRIN] | – | – | – | 6.88 | 7.13 | Non-toxic | – | –
9 | CC(C)(C)NC(=O)[C@@H]1C[C@@H]2CCCC[C@@H]2CN1C[C@@H](O)[C@H](Cc1ccccc1)NC(=O)[C@H](CC(N)=O)NC(=O)c1ccc2ccccc2n1 [SAQUINAVIR] | – | – | 7.92 | – | – | – | 1 | –
10 | C=C(C)[C@]12C[C@@H](C)[C@@]34O[C@](c5ccccc5)(O[C@@H]1[C@@H]3[C@@H]1O[C@]1(CO)[C@@H](O)[C@]1(O)C(=O)C(C)=C[C@H]14)O2 [DAPHNETOXIN] | 1 | 7.68 | 7.66 | 7.57 | 7.79 | Non-toxic | 1 | Activity [10]: Active; Activity [11]: Active; Activity [12]: Active; inhibition [13]: Dose-dependent effect; inhibition [14]: Dose-dependent effect
11 | C=C(C)[C@@]12O[C@@]3(c4ccccc4)O[C@@H]1[C@@H]1[C@@H]4O[C@]4(CO)[C@@H](O)[C@]4(O)C(=O)C(C)=C[C@H]4[C@@]1(O3)[C@H](C)[C@H]2OC(=O)/C=C/c1ccccc1 [GNIDICIN] | – | – | – | 7.75 | 8.07 | Non-toxic | – | –
12 | enfuvirtide | – | – | – | – | – | – | – | inhibition [15]: Active; inhibition [16]: inactive
